In ChEMBL document CHEMBL1152278, “Discovery of ligands for a novel target, the human telomerase RNA, based on flexible-target virtual screening and NMR” (J Med Chem, 2008) one finds Kd data, which are given here for 10 compounds.

This assay in a line: Binding affinity to human telomerase P2b RNA by […]. In a few lines: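 hTR-P2b RNA made by in vitro T7 polymerase transcription from a synthetic DNA template. Titration was at 50 μM RNA in 20 mM sodium phosphate pH 6.7, 50 mM NaCl, 90/10% H₂O/D₂O, 15 °C, with ligand added stepwise. Kd was fitted from 800 MHz imino-proton chemical shifts under a fast-exchange model.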
`N#Cc1ccc2c(c1)N(CCCN1CCN(CCO)CC1)c1ccccc1S2`: the Kd (as a rule, the free concentration of one partner at which half of the binding sites on the other are occupied at equilibrium, for simple one-to-one binding) was found to be 310 µM.
The result for `O=C(c1ccc(O)cc1)c1ccc(O)cc1` reads 1500 µM; that for `CN(C)CCCN1c2ccccc2[C@H]2C[C@H]2c2ccccc21`, 1100 µM.
`OCCOCCN1CCN(CCCN2c3ccccc3Sc3ccc(C(F)(F)F)cc32)CC1` came in with a Kd of 1100 µM.
For the compound `C[n+]1ccc(Nc2ccc(NC(=O)c3ccc(N)cc3[N+](=O)[O-])cc2)cc1`, the Kd turned out to be 570 µM.
In the case of `C[n+]1ccc(Nc2ccc(NC(=O)c3ccc(N)cc3)cc2)cc1` it was 1100 µM.
The compound `CN1CCN2c3ncccc3Cc3ccccc3C2C1` (stereo not given) [MIRTAZAPINE] came in with a Kd of 1500 µM.
`CN1CCN(CCCN2c3ccccc3Sc3ccc(S(=O)(=O)N(C)C)cc32)CC1` [THIOPROPERAZINE] came in with a Kd of 450 µM.
The compound `Nc1ccc(NC(=O)c2ccc(N)cc2)cc1` yielded a Kd of 180 µM.
For `CCN(CC)Cc1cc(Nc2c3ccccc3nc3c4ccccc4n(C)c23)ccc1O`, the equilibrium dissociation constant (Kd) turned out to be 84 µM.
